Assay results as given in ChEMBL document CHEMBL3232709, “Facile synthesis of benzonitrile/nicotinonitrile based s-triazines as new potential antimycobacterial agents” (Eur J Med Chem, 2014).
Converted amounts (≈) assume the structure as drawn.

Legend:
[1] = system: Mycobacterium tuberculosis; experiment: Antimycobacterial activity against Mycobacterium tuberculosis H37Rv assessed as growth inhibition […] by Lowenstein-Jensen agar dilution method; format: functional
Method in brief: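 Test compounds dissolved in DMSO and added to liquid Lowenstein-Jensen medium at 25, 12.5, 6.25, 3.12 and 1.56 dilutions. Medium sterilised by inspissation, then tubes held 37 °C for 24 h. H37Rv (harvested into 0.85% saline) streaked at 5 × 10⁴ bacilli/tube and incubated at 37 °C. Growth checked at 12, 22 and 28 days against medium-only controls. MIC taken as no colonies or <20 colonies.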

Vero = experiment: Cytotoxicity against African green monkey Vero cells assessed as cell viability after 72 hrs by MTT assay; format: cell-based; conditions: Chlorocebus sabaeus
[2] = system: Mycobacterium tuberculosis; experiment: Antimycobacterial activity against Mycobacterium tuberculosis H37Rv assessed as growth inhibition at 6.25 ug/ml measured within 10 days by BACTEC MGIT method; format: functional; conditions: 240 h
Method in brief: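 Primary single-concentration screen at 6.25 in MGIT tubes containing modified Middlebrook 7H9 broth. H37Rv inoculum was 10⁴–10⁷ CFU/mL, […]. Incubated at 37 °C in the BACTEC MGIT instrument until positive, read daily from day 2. Fluorescence was judged under UV beside positive control and uninoculated tubes. Result scored as % inhibition.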

SMILES	MIC99 [1]	IC50 (Vero)	inhibition at 6.25 µg/mL [2]
CN1CCN(c2nc(Oc3ccc(C#N)cc3)nc(-c3ccc(N4C(=O)CSC4c4ccccc4)cc3)n2)CC1 (configuration not stated)	200 µg/mL (≈ 364 µM)	–	–
CN1CCN(c2nc(Oc3ccc(C#N)cc3)nc(-c3ccc(N4C(=O)CSC4c4ccc(Cl)cc4)cc3)n2)CC1 (configuration not stated)	62.5 µg/mL (≈ 107 µM)	–	–
CN1CCN(c2nc(Oc3ccc(C#N)cc3)nc(-c3ccc(N4C(=O)CSC4c4ccc(Br)cc4)cc3)n2)CC1 (configuration not stated)	25 µg/mL (≈ 39.8 µM)	> 62.5 µg/mL	–
CN1CCN(c2nc(Oc3ccc(C#N)cc3)nc(-c3ccc(N4C(=O)CSC4c4ccc(F)cc4)cc3)n2)CC1 (configuration not stated)	100 µg/mL (≈ 176 µM)	–	–
CN1CCN(c2nc(Oc3ccc(C#N)cc3)nc(-c3ccc(N4C(=O)CSC4c4ccc([N+](=O)[O-])cc4)cc3)n2)CC1 (configuration not stated)	100 µg/mL (≈ 168 µM)	–	–
CN1CCN(c2nc(Oc3ccc(C#N)cc3)nc(-c3ccc(N4C(=O)CSC4c4ccc(O)cc4)cc3)n2)CC1 (configuration not stated)	12.5 µg/mL (≈ 22.1 µM)	> 62.5 µg/mL	99%
COc1ccc(C2SCC(=O)N2c2ccc(-c3nc(Oc4ccc(C#N)cc4)nc(N4CCN(C)CC4)n3)cc2)cc1 (configuration not stated)	25 µg/mL (≈ 43.1 µM)	> 62.5 µg/mL	–
CN1CCN(c2nc(Oc3ccc(C#N)cn3)nc(-c3ccc(N4C(=O)CSC4c4ccccc4)cc3)n2)CC1 (configuration not stated)	125 µg/mL (≈ 227 µM)	–	–
CN1CCN(c2nc(Oc3ccc(C#N)cn3)nc(-c3ccc(N4C(=O)CSC4c4ccc(Cl)cc4)cc3)n2)CC1 (configuration not stated)	100 µg/mL (≈ 171 µM)	–	–
CN1CCN(c2nc(Oc3ccc(C#N)cn3)nc(-c3ccc(N4C(=O)CSC4c4ccc(Br)cc4)cc3)n2)CC1 (configuration not stated)	62.5 µg/mL (≈ 99.3 µM)	–	–
CN1CCN(c2nc(Oc3ccc(C#N)cn3)nc(-c3ccc(N4C(=O)CSC4c4ccc(F)cc4)cc3)n2)CC1 (configuration not stated)	6.25 µg/mL (≈ 11 µM)	> 62.5 µg/mL	99%
CN1CCN(c2nc(Oc3ccc(C#N)cn3)nc(-c3ccc(N4C(=O)CSC4c4ccc([N+](=O)[O-])cc4)cc3)n2)CC1 (configuration not stated)	100 µg/mL (≈ 168 µM)	–	–
CN1CCN(c2nc(Oc3ccc(C#N)cn3)nc(-c3ccc(N4C(=O)CSC4c4ccc(O)cc4)cc3)n2)CC1 (configuration not stated)	3.12 µg/mL (≈ 5.51 µM)	> 62.5 µg/mL	99%
COc1ccc(C2SCC(=O)N2c2ccc(-c3nc(Oc4ccc(C#N)cn4)nc(N4CCN(C)CC4)n3)cc2)cc1 (configuration not stated)	6.25 µg/mL (≈ 10.8 µM)	> 62.5 µg/mL	99%
CC[C@@H](CO)NCCN[C@@H](CC)CO [ETHAMBUTOL]	3.12 µg/mL (≈ 15.3 µM)	> 62.5 µg/mL	–
NNC(=O)c1ccncc1 [ISONIAZID]	0.2 µg/mL (≈ 1.46 µM)	> 62.5 µg/mL	–
NC(=O)c1cnccn1 [PYRAZINAMIDE]	6.25 µg/mL (≈ 50.8 µM)	> 62.5 µg/mL	–
CO[C@H]1/C=C/O[C@@]2(C)Oc3c(C)c(O)c4c(O)c(c(/C=N/N5CCN(C)CC5)c(O)c4c3C2=O)NC(=O)/C(C)=C\C=C\[C@H](C)[C@H](O)[C@@H](C)[C@@H](O)[C@@H](C)[C@H](OC(C)=O)[C@@H]1C [RIFAMPIN]	0.25 µg/mL (≈ 0.304 µM)	> 62.5 µg/mL	–
